Test results published in article PMC5083853 (Bioorganic & medicinal chemistry, 2016).

Tests used:
M9-ENL1 cells = assay: Cytotoxicity against M9-ENL1 leukemia cells; assay type: cell-based; conditions: for fold lower LC50 of C9 analog vs. C14-functionalized counterpart: 4, 6, 11 compared to 5, 7, 12
[1] = system: human umbilical cord blood cells (hUBC); assay: Human umbilical cord blood cell cytotoxicity test; assay type: cell-based; conditions: read-out: hUBC LC50; human umbilical cord blood cells, 24 h, cell viability, mean ± SD (n = 3)
In short: (§1)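 Fresh cord blood (within 48 h of collection) was separated on a Ficoll-Paque gradient and cultured without cryopreservation at 37 °C, 5% CO2, in serum-free Iscove's MDM with 20% BIT 9500, LDL and β-mercaptoethanol. Cells got ≥3 doses of test compound from DMSO stock for 24 h, were stained for CD45, CD34 and DAPI, and were analysed by flow cytometry. Viable CD34+CD45dim percentage was compared with vehicle.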

[2] = Solubility in buffered solutions at neutral pH; assay type: physicochemical
[3] = Human umbilical cord blood cell cytotoxicity test; assay type: cell-based; conditions: human, hUBC LC50, human umbilical cord blood cells, cell viability, mean ± SD (n = 3)
In short: as §1

In the case of `C=C1C(=O)O[C@H]2[C@H]1C[C@H](OC(=O)c1cn(C)c3ccccc13)/C(C)=C/CC[C@@]1(C)O[C@@H]21` [Compound 6, (3aS,5S,9aR,10aS,10bS,E)-6,9a-dimethyl-3-methylene-2-oxo-2,3,3a,4,5,8,9,9a,10a,10b decahydrooxireno [2′,3′:9,10] cyclodeca[1,2-b]furan-5-yl 1-methyl-1H-indole-3-carboxylate], the “fold lower LC50 of C9 analog vs. C14-functionalized counterpart” value (M9-ENL1 cells) was 2- to 3 fold.
For `C=C1C(=O)O[C@H]2[C@H]1C[C@H](OC(C(=O)OCC)c1ccc(C(F)(F)F)cc1)/C(C)=C/CC[C@@]1(C)O[C@@H]21` (stereo partly drawn) [Compound 22, ethyl 2-(((3aR,5S,9aR,10aS,10bS,E)-6,9a-dimethyl-3-methylene-2-oxo-2,3,3a,4,5,8,9,9a,10a,10b-decahydrooxireno [2′,3′:9,10]cyclodeca[1,2-b]furan-5-yl)oxy)-2-(4-(trifluoromethyl)phenyl)acetate], the “fold lower LC50 than the phenyl-containing counterparts (18, 19)” value (M9-ENL1 cells) was 2- to 3 fold.
With `C=C1C(=O)O[C@H]2[C@H]1C[C@H](OC(=O)c1ccc3ccccc3c1)/C(C)=C/CC[C@@]1(C)O[C@@H]21` [Compound 4, (3aS,5S,9aR,10aS,10bS,E)-6,9a-dimethyl-3-methylene-2oxo2,3,3a,4,5,8,9,9a,10a,10bdecahydrooxireno[2′,3′:9,10]cycl odeca [1,2-b]furan-5-yl 2-naphthoate] the “fold lower LC50 of C9 analog vs. C14-functionalized counterpart” value (M9-ENL1 cells) was 2- to 3 fold.
`C=C1C(=O)O[C@H]2[C@H]1C[C@H](OC(C(=O)OCc1ccccc1)c1ccccc1)/C(C)=C/CC[C@@]1(C)O[C@@H]21` (stereo partly drawn) [Compound 25b, benzyl 2-(((3aR,5S,9aR,10aS,10bS,E)-6,9a-dimethyl-3-methylene-2-oxo-2,3,3a,4,5,8,9,9a,10a,10b-decahydrooxireno [2′,3′:9,10]cyclodeca[1,2-b]furan-5-yl)oxy)-2-phenylacetate] showed a CC50 [1] greater than 5 µM.
In the case of `C=C1C(=O)O[C@H]2[C@H]1CC/C(COC(C(=O)OCCN1CCOCC1)c1ccccc1)=C/CC[C@@]1(C)O[C@@H]21` (stereo partly drawn) [Compound 28, 2-morpholinoethyl 2-(((3aR,9aR,10aS,10bS,Z)-9a-methyl-3-methylene-2-oxo-2,3,3a,4,5,8,9,9a,10a,10b-decahydrooxireno [2′,3′:9,10]cyclodeca[1,2-b]furan-6-yl)methoxy)-2-phenylacetate], the “fold reduction of activity compared to PTL” value (“fold reduction of activity” for short) (M9-ENL1 cells) was 3 to 5 folds and the “solubility in buffered solutions” value [2] was “improved solubility”.
With `C=C1C(=O)O[C@@H]2[C@@H]1CC/C(COC(C(=O)OCC)c1ccc(C(F)(F)F)cc1)=C/CC[C@]1(C)O[C@H]21` (stereo partly drawn) [Compound 23b, ethyl 2-(((3aR,9aR,10aS,10bS,Z)-9a-methyl-3-methylene-2-oxo-2,3,3a,4,5,8,9,9a,10a,10b-decahydrooxireno[2′,3′:9,10]cyclodeca[1,2-b]furan-6-yl)methoxy)-2-(4-(trifluoromethyl)phenyl)acetate] the CC50 [1] was greater than 5 µM.
In the case of `C=C1C(=O)O[C@@H]2[C@@H]1CC/C(COC(C(=O)OCC)c1ccc(C(F)(F)F)cc1)=C/CC[C@]1(C)O[C@H]21` (stereo partly drawn) [Compound 23, ethyl 2-(((3aR,9aR,10aS,10bS,Z)-9a-methyl-3-methylene-2-oxo-2,3,3a,4,5,8,9,9a,10a,10b-decahydrooxireno[2′,3′:9,10]cyclodeca[1,2-b]furan-6-yl)methoxy)-2-(4-(trifluoromethyl)phenyl)acetate], the “fold lower LC50 than the phenyl-containing counterparts (18, 19)” value (M9-ENL1 cells) was 2- to 3 fold.
In the case of `C=C1C(=O)O[C@H]2[C@H]1CC/C(COC(C(=O)OCCN1CCCC1)c1ccccc1)=C/CC[C@@]1(C)O[C@@H]21` (stereo partly drawn) [Compound 29, 2-(pyrrolidin-1-yl)ethyl 2-(((3aR,5S,9aR,10aS,10bS,E)-6,9a-dimethyl-3-methylene-2-oxo-2,3,3a,4,5,8,9,9a,10a,10b-decahydrooxireno[2′,3′:9,10]cyclodeca[1,2-b]furan-5-yl)oxy)-2-phenylacetate], the “fold reduction of activity” value (M9-ENL1 cells) was 3 to 5 folds and the “solubility in buffered solutions” value [2] was “improved solubility”.
For `C=C1C(=O)O[C@H]2[C@H]1C[C@H](OC(C(=O)OCCN1CCOCC1)c1ccccc1)/C(C)=C/CC[C@@]1(C)O[C@@H]21` (stereo partly drawn) [Compound 27, 2-morpholinoethyl2-(((3aR,5S,9aR,10aS,10bS,E)-6,9a-dimethyl-3-methylene-2-oxo-2,3,3a,4,5,8,9,9a,10a,10b-decahydrooxireno[2′,3′:9,10]cyclodeca[1,2-b]furan-5-yl)oxy)-2-phenyl acetate], the “fold reduction of activity” value (M9-ENL1 cells) was 3 to 5 folds and the “solubility in buffered solutions” value [2] was “improved solubility”.
With `C=C1C(=O)O[C@H]2[C@H]1C[C@H](OC(=O)c1cc(-c3ccc(Cl)cc3)on1)/C(C)=C/CC[C@@]1(C)O[C@@H]21` [Compound 11, (3aR,5S,9aR,10aS,10bS,E)-6,9a-dimethyl-3-methylene-2-oxo-2,3,3a,4,5,8,9,9a,10a,10b-decahydrooxireno[2′,3′:9,10] cyclodeca[1,2-b]furan-5-yl 5-(4-chlorophenyl)isoxazole-3-carboxylate] the “fold lower LC50 of C9 analog vs. C14-functionalized counterpart” value (M9-ENL1 cells) was 2- to 3 fold.
With `C=C1C(=O)O[C@H]2[C@H]1CC/C(COCc1ccccc1)=C/CC[C@@]1(C)O[C@@H]21` [Compound 14, (3aR,9aR,10aS,10bS,Z)-6-((benzyloxy)methyl)-9a-methyl-3-methylene-3a,4,5,8,9,9a,10a,10b-octahydrooxireno[2′,3′:9,10] cyclodeca[1,2-b]furan-2(3H)-one] the “fold lower cytotoxicity compared to C14-benzoylated counterpart” value (M9-ENL1 cells) was 2 fold.
With `C=C1C(=O)O[C@H]2[C@H]1C[C@H](OC(C(=O)OCc1ccccc1)c1ccccc1)/C(C)=C/CC[C@@]1(C)O[C@@H]21` (stereo partly drawn) [Compound 25a, benzyl 2-(((3aR,5S,9aR,10aS,10bS,E)-6,9a-dimethyl-3-methylene-2-oxo-2,3,3a,4,5,8,9,9a,10a,10b-decahydrooxireno [2′,3′:9,10]cyclodeca[1,2-b]furan-5-yl)oxy)-2-phenylacetate] the CC50 at 24 h [3] was greater than 5 µM.
`C=C1C(=O)O[C@H]2[C@H]1CC/C(C)=C/CC[C@@]1(C)O[C@@H]21` [PTL, parthenolide, reference compound] showed a CC50 at 24 h [3] greater than 20 µM.
Work on `C=C1C(=O)O[C@H]2[C@H]1C[C@H](OC(C(=O)OCC)c1ccc(C(F)(F)F)cc1)/C(C)=C/CC[C@@]1(C)O[C@@H]21` (stereo partly drawn) [Compound 22a, ethyl 2-(((3aR,5S,9aR,10aS,10bS,E)-6,9a-dimethyl-3-methylene-2-oxo-2,3,3a,4,5,8,9,9a,10a,10b-decahydrooxireno [2′,3′:9,10]cyclodeca[1,2-b]furan-5-yl)oxy)-2-(4-(trifluoromethyl)phenyl)acetate] yielded a CC50 at 24 h [3] greater than 5 µM.
For `C=C1C(=O)O[C@H]2[C@H]1CC/C(COC(C(=O)OCC)c1ccccc1C(F)(F)F)=C/CC[C@@]1(C)O[C@@H]21` (stereo partly drawn) [Compound 21, ethyl2-(((3aR,9aR,10aS,10bS,Z)-9a-methyl-3-methylene-2-oxo-2,3,3a,4,5,8,9,9a,10a,10b-decahydrooxireno[2′,3′:9,10]cyclodeca[1,2-b]furan-6-yl)methoxy)-2-(2-(trifluoromethyl)phenyl)acetate], the “fold lower LC50 than the phenyl-containing counterparts (18, 19)” value (M9-ENL1 cells) was 2- to 3 fold.
In the case of `C=C1C(=O)O[C@H]2[C@H]1C[C@H](OC(C(=O)OCC)c1ccccc1C(F)(F)F)/C(C)=C/CC[C@@]1(C)O[C@@H]21` (stereo partly drawn) [Compound 20, ethyl2-(((3aR,5S,9aR,10aS,10bS,E)-6,9a-dimethyl-3-methylene-2-oxo-2,3,3a,4,5,8,9,9a,10a,10b-decahydrooxireno [2′,3′:9,10]cyclodeca[1,2-b]furan-5-yl)oxy)-2-(2-(trifluoromethyl)phenyl)acetate], the “fold lower LC50 than the phenyl-containing counterparts (18, 19)” value (M9-ENL1 cells) was 2- to 3 fold.
